Results reported in ChEMBL document CHEMBL1139462, “Identification of novel and improved antimitotic agents derived from noscapine” (J Med Chem, 2005).
Active and inactive are the calls of the source. The rule behind the calls is not given here.

Assays:
[1] = Cell cycle arrest in HEK293EBNA cells by accumulation at G1 phase cell at 1 uM relative to DMSO; assay type: functional, cell-based; settings: Homo sapiens, HEK293-EBNA
How it was run: (§1)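 HEK293 cells were exposed to compound for 16 h at the stated concentration, then analyzed by FACS for cell-cycle distribution (G1, S and G2/M fractions). Profiles were compared with a 0.5% DMSO vehicle control.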

[2] = Cell cycle arrest in HEK293EBNA cells by accumulation at S phase cell at 1 uM relative to DMSO; assay type: functional, cell-based; settings: Homo sapiens, HEK293-EBNA; how it was run: as §1
[3] = Cell cycle arrest in HEK293EBNA cells by accumulation at G2/M phase cell at 1 uM relative to DMSO; assay type: functional, cell-based; settings: Homo sapiens, HEK293-EBNA; how it was run: as §1
[4] = Cell cycle arrest in HEK293EBNA cells by accumulation at G1 phase cell at 5 uM relative to DMSO; assay type: functional, cell-based; settings: Homo sapiens, HEK293-EBNA; how it was run: as §1
[5] = Cell cycle arrest in HEK293EBNA cells by accumulation at S phase cell at 5 uM relative to DMSO; assay type: functional, cell-based; settings: Homo sapiens, HEK293-EBNA; how it was run: as §1
[6] = Cell cycle arrest in HEK293EBNA cells by accumulation at G2/M phase cell at 5 uM relative to DMSO; assay type: functional, cell-based; settings: Homo sapiens, HEK293-EBNA; how it was run: as §1
[7] = system: A549; test: Effect on cell growth in A549 cells by MTS assay; assay type: functional, cell-based; settings: Homo sapiens
[8] = system: A549; test: Effect on cell growth in A549 cells by colony-forming assay; assay type: functional, cell-based; settings: Homo sapiens
[9] = Cell cycle arrest in HEK293EBNA cells by accumulation at G1 phase cell at 50 uM relative to DMSO; assay type: functional, cell-based; settings: Homo sapiens, HEK293-EBNA; how it was run: as §1
[10] = Cell cycle arrest in HEK293EBNA cells by accumulation at S phase cell at 50 uM relative to DMSO; assay type: functional, cell-based; settings: Homo sapiens, HEK293-EBNA; how it was run: as §1
[11] = Cell cycle arrest in HEK293EBNA cells by accumulation at G2/M phase cell at 50 uM relative to DMSO; assay type: functional, cell-based; settings: Homo sapiens, HEK293-EBNA; how it was run: as §1
[12] = AUC in mouse at 20 mg/kg, po; assay type: ADME, organism-based; set-up: dose 20 mg/kg, route oral; settings: plasma
[13] = Bioavailability in mouse at 20 mg/kg, po; assay type: ADME, organism-based; settings: in vivo
[14] = Cell cycle arrest in HEK293EBNA cells by accumulation at G1 phase cell at 0.1 uM relative to DMSO; assay type: functional, cell-based; settings: Homo sapiens, HEK293-EBNA
How it was run: (§2)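 HEK293 cells were exposed for 16 h to compound or to a 0.5% DMSO vehicle control. Cell-cycle phase distribution (G1, S, G2/M) was determined by FACS analysis and compared with the DMSO profile.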

[15] = Cell cycle arrest in HEK293EBNA cells by accumulation at S phase cell at 0.1 uM relative to DMSO; assay type: functional, cell-based; settings: Homo sapiens, HEK293-EBNA; how it was run: as §2
[16] = Cell cycle arrest in HEK293EBNA cells by accumulation at G2/M phase cell at 0.1 uM relative to DMSO; assay type: functional, cell-based; settings: Homo sapiens, HEK293-EBNA; how it was run: as §2
[17] = biological target: Tubulin; test: Inhibition of tubulin polymerization; assay type: protein-complex assay, Homo sapiens
[18] = system: NIH3T3; test: Effect on cell growth in nondividing Swiss 3T3 cells at 3 uM by MTS assay; assay type: functional, cell-based; settings: Mus musculus
How it was run: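 Swiss 3T3 cells were tested in either a dividing or a nondividing state. Growth was read out by MTS assay, and an EC50 was derived for the dividing cells.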

[19] = AUC in mouse at 2 mg/kg, iv; assay type: ADME, organism-based; set-up: dose 2 mg/kg, route intravenous; settings: plasma
[20] = (§3) Volume of distribution in mouse at 2 mg/kg, iv; assay type: ADME, organism-based; set-up: dose 2 mg/kg, route intravenous; settings: in vivo, read-out: Vdss
[21] = (§4) Half life in mouse at 2 mg/kg, iv; assay type: ADME, organism-based; set-up: dose 2 mg/kg, route intravenous; settings: in vivo
[22] = Clearance in mouse at 2 mg/kg, iv; assay type: ADME, organism-based; set-up: dose 2 mg/kg, route intravenous; settings: in vivo
How it was run: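 Pharmacokinetics were measured in mice, with an intravenous dose of 2 mg/kg; the study's oral arm used 20 mg/kg po.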

[23] = Cell cycle arrest in HEK293EBNA cells by accumulation at G1 phase cell at 10 uM relative to DMSO; assay type: functional, cell-based; settings: Homo sapiens, HEK293-EBNA; how it was run: as §2
[24] = Cell cycle arrest in HEK293EBNA cells by accumulation at S phase cell at 10 uM relative to DMSO; assay type: functional, cell-based; settings: Homo sapiens, HEK293-EBNA; how it was run: as §2
[25] = Cell cycle arrest in HEK293EBNA cells by accumulation at G2/M phase cell at 10 uM relative to DMSO; assay type: functional, cell-based; settings: Homo sapiens, HEK293-EBNA; how it was run: as §2
[26] = system: Mus musculus; test: as §3; assay type: ADME, organism-based; set-up: dose 2 mg/kg, route intravenous; settings: in vivo
[27] = system: Mus musculus; test: as §4; assay type: ADME, organism-based; set-up: dose 2 mg/kg, route intravenous; settings: in vivo
[28] = system: NIH3T3; test: Effect on cell growth in nondividing Swiss 3T3 cells at 50 uM by MTS assay; assay type: functional, cell-based; settings: Mus musculus
[29] = Cell cycle arrest in HEK293EBNA cells by accumulation at G1 phase cell at 0.5 uM relative to DMSO; assay type: functional, cell-based; settings: Homo sapiens, HEK293-EBNA; how it was run: as §1
[30] = Cell cycle arrest in HEK293EBNA cells by accumulation at S phase cell at 0.5 uM relative to DMSO; assay type: functional, cell-based; settings: Homo sapiens, HEK293-EBNA; how it was run: as §1
[31] = Cell cycle arrest in HEK293EBNA cells by accumulation at G2/M phase cell at 0.5 uM relative to DMSO; assay type: functional, cell-based; settings: Homo sapiens, HEK293-EBNA; how it was run: as §1

## COc1ccc2c(c1N)C(=O)O[C@@H]2[C@H]1c2c(c(Br)c3c(c2OC)OCO3)CCN1C
[1]
  Activity: 4%
[2]
  Activity: 15%
[3]
  Activity: 81%

## COc1ccc2c(c1NCc1ccccc1)C(=O)O[C@@H]2[C@H]1c2c(cc3c(c2OC)OCO3)CCN1C
[4]
  Activity: 8%
[5]
  Activity: 29%
[6]
  Activity: 63%

## CC[C@]1(O)C[C@@H]2CN(CCc3c([nH]c4ccccc34)[C@@](C(=O)OC)(c3cc4c(cc3OC)N(C)[C@H]3[C@@](O)(C(=O)OC)[C@H](OC(C)=O)[C@]5(CC)C=CCN6CC[C@]43[C@@H]65)C2)C1 [VINBLASTINE]
[7]
  EC50: 0.9 nM
[8]
  EC50: 0.5 nM

## COc1ccc2c(c1OS(=O)(=O)C(F)(F)F)C(=O)O[C@@H]2[C@H]1c2c(cc3c(c2OC)OCO3)CCN1C
[9]
  Activity: 56%
[10]
  Activity: 35%
[11]
  Activity: 9%

## COc1ccc2c(c1N)C(=O)O[C@@H]2[C@H]1c2c(cc3c(c2OC)OCO3)CCN1C
[12]
  AUC: 391 ng·h/mL
[13]
  bioavailability: 11.4%
[14]
  Activity: 1%
[15]
  Activity: 7%
[16]
  Activity: 92%
[17]
  EC50: 300 nM
[7]
  EC50: 97 nM
[8]
  EC50: 84 nM
[18]
  Activity: inactive
[19]
  AUC: 350 ng·h/mL
[20]
  Vd: 8.47 L/kg
[21]
  half-life: 1.04 h
[22]
  clearance: 95.3 mL/min/kg

## COc1cc2c(c(OC)c1OC)-c1ccc(OC)c(=O)cc1[C@@H](NC(C)=O)CC2
[23]
  Activity: 3%
[24]
  Activity: 14%
[25]
  Activity: 83%

## COc1ccc2c(c1OC)C(=O)O[C@@H]2[C@H]1c2c(cc3c(c2OC)OCO3)CCN1C [NOSCAPINE]
[12]
  AUC: 524 ng·h/mL
[13]
  bioavailability: 14.1%
[9]
  Activity: 19%
[10]
  Activity: 31%
[11]
  Activity: 50%
[17]
  EC50: > 50000 nM
[7]
  EC50: 25000 nM
[19]
  AUC: 345 ng·h/mL
[26]
  Vdss: 15.53 L/kg
[27]
  t1/2: 0.833 h

## COc1ccc2c(c1S)C(=O)O[C@@H]2[C@H]1c2c(cc3c(c2OC)OCO3)CCN1C
[4]
  Activity: 3%
[5]
  Activity: 7%
[6]
  Activity: 90%

## COc1ccc2c(c1O)C(=O)O[C@@H]2[C@H]1c2c(cc3c(c2OC)OCO3)CCN1C
[12]
  AUC: 740 ng·h/mL
[13]
  bioavailability: 22%
[1]
  Activity: 3%
[2]
  Activity: 9%
[3]
  Activity: 88%
[17]
  EC50: 700 nM
[7]
  EC50: 600 nM
[8]
  EC50: 500 nM
[28]
  Activity: inactive
[19]
  AUC: 331 ng·h/mL
[20]
  Vd: 28.1 L/kg
[21]
  half-life: 2.79 h
[22]
  clearance: 101 mL/min/kg

## CNc1c(OC)ccc2c1C(=O)O[C@@H]2[C@H]1c2c(cc3c(c2OC)OCO3)CCN1C
[29]
  Activity: 8%
[30]
  Activity: 25%
[31]
  Activity: 67%

## COc1ccc2c(c1)C(=O)O[C@@H]2[C@H]1c2c(cc3c(c2OC)OCO3)CCN1C
[1]
  Activity: 4%
[2]
  Activity: 6%
[3]
  Activity: 90%
